Screens: PubChem BioAssay, Johns Hopkins Ion Channel Center
KCNK3 inh: human KCNK3 channel inhibition, primary screen | CHO-KCNK3 thallium flux, FluxOR fluorescence; stronger effect = lower value | B-score at 10 µM | 340,000 compounds, 0.84% hits | AID 602410;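 active means B-score under library mean minus 4 SD, starting fluorescence ratio at most library mean plus 5 SD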;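 further: more negative B-score means stronger inhibition of thallium flux through KCNK3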
KCNQ1 act: human KCNQ1 channel potentiation or activation. 310,000 compounds, 0.35% hits. B-score at 10 µM. CHO-K1 KCNQ1, thallium flux FluxOR fluorescence; stronger effect = higher value. P51787;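 active means fluorescence ratio B-score, a plate-corrected score, at least three library SD, with initial intensity B-score within 5 SD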
Target sequence (P51787 whole entry, looked up): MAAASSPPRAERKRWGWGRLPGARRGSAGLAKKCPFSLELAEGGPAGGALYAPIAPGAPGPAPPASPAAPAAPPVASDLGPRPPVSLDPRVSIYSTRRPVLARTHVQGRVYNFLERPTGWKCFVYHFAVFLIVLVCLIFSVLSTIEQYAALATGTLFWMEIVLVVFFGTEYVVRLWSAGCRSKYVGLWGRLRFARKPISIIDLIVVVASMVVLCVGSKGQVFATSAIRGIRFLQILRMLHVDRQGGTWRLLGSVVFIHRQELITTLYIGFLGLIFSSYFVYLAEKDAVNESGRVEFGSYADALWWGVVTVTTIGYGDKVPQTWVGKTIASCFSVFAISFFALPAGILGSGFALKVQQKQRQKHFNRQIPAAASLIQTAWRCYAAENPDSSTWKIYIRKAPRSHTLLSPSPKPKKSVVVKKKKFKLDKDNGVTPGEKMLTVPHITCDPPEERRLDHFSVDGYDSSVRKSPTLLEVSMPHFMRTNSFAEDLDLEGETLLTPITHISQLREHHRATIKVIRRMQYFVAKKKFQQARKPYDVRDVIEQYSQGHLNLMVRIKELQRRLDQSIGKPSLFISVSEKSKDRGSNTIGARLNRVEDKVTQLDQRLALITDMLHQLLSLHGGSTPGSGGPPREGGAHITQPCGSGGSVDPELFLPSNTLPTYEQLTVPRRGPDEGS
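System: Stable KCNQ1 CHO-K1 line | Incubation: 90 min dye loading and 20 min compound exposure, both at room temperature | Measure: Ratio B score | Medium: Assay buffer for compound exposure, DMSO matched across wells | Compound dosing: Single-concentration screen | Probe or stimulus: K+/Tl+ depolarizing stimulus | Measured by: Kinetic FluxOR fluorescence, 10 s baseline plus 110 s post-stimulus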
Kir21 inh: blocks the mouse Kir2.1 inward-rectifier potassium channel. P35561. 310,000 compounds, 0.85% hits. B-score at 10 µM. HEK293-Kir2.1, FluxOR thallium flux fluorescence; stronger effect = lower value. AID 1672;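 active means fluorescence ratio B-score at or below minus 3 SD of library scores, with starting-brightness B-score within 2 SD, cut at about -4.2 in these data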;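 further: channel flux triggered by added potassium and thallium sulfate stimulus; B-score of peak minus minimum fluorescence over baseline after thallium stimulus; more negative B-score means stronger Kir2.1 block with less thallium influx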
hERG rescue: shields human hERG channel from block by proarrhythmic agents; Q12809; CHO-hERG, FluxOR thallium flux, dofetilide IC70 present; activation (rescue from dofetilide block), less the hit threshold, % at 10 µM; 310,000 compounds, 0.51% hits;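 active means activation above the mean of controls blocked by dofetilide plus 5 SD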;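 further: thallium influx through hERG after potassium depolarization seen as dye fluorescence rise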
KCNQ1 inh: blocks the human KCNQ1 potassium channel; P51787; CHO-K1 KCNQ1, FluxOR thallium flux fluorescence; stronger effect = higher value; B-score at 10 µM; 310,000 compounds, 1.3% hits;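 active means compounds whose thallium flux B-score, printed positive for inhibition, exceeds three library SD while starting fluorescence stays within three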;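 further: channel opened by potassium depolarization with thallium stimulus after 20 min compound exposure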
KCNK9 block: inhibitors of human KCNK9 two-pore domain potassium channel | Q9NPC2 | HEK293 KCNK9, FluxOR thallium flux fluorescence; stronger effect = lower value | B-score at 10 µM | 310,000 compounds, 1.2% hits | AID 488922;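 active means ratio B-score over 3 SD below the library mean, with starting fluorescence within 5 SD of its mean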;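 further: negative B-score means less thallium flux so channel inhibition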
KCNK3 inh conf: confirmation of human KCNK3 two-pore domain potassium channel inhibitors; shares compounds with KCNK3 inh; 2,400 compounds, 99% hits; CHO-KCNK3 thallium flux, FluxOR fluorescence; 0% buffer, 100% carvedilol maximal block; ratio percent of control, % at 10 µM;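 active means ratio percent of control, averaged over triplicates, above buffer control mean plus 5 SD, cut at about 64% in these data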;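 further: ratio is the fluorescence rise from min to max over baseline after thallium stimulus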
KCNK3 uninduced: activity in cells without induced KCNK3 expression | shares compounds with KCNK3 inh | non-induced KCNK3 parental cells, FluxOR thallium flux; stronger effect = lower value | thallium flux ratio (lower = more inhibition) at 10 µM | 2,400 compounds, 40% hits;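 active means thallium flux ratio, averaged over three wells, more than 5 SD below the buffer control mean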;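 further: host cells are CHO cells without KCNK3 induction; ratio is peak minus trough fluorescence over baseline then normalized to buffer controls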
Starred values were filed as active, the others as inactive; i = inactive; . = not tested or not shown. In the library only some 3.7% were active in any assay of this set; here they are far more common.

SMILES	KCNK3 inh	KCNQ1 act	Kir21 inh	hERG rescue	KCNQ1 inh	KCNK9 block	KCNK3 inh conf	KCNK3 uninduced
O=C(c1ccc(-c2ccccc2)cc1)N1CCN(c2ccccc2F)CC1	-9.15*	i	0.93	-8.9	i	i	108.0*	i
CCCOc1ccc(C(=O)Nc2ccc(S(=O)(=O)N3C[C@@H]4C[C@@H](C3)c3cccc(=O)n3C4)cc2)cc1	i	.	.	.	.	.	.	.
CC(=O)Nc1cccc(NC(=O)c2ccccc2OCc2ccccc2)c1	-10.1*	i	0.68	-8.9	i	i	111.0*	i
CCOC(=O)c1sc(NC(=O)C2CC(=O)N(c3ccc(OC)cc3)C2)nc1C (stereo not drawn)	i	i	-0.36	-8.6	i	i	.	.
C[C@H]1CN([C@@H](C)CO)C(=O)c2cc(NS(=O)(=O)c3ccc(Cl)cc3)ccc2O[C@@H]1CN(C)CC1CCCCC1	-13.3*	.	.	.	.	.	93.3*	i
Cc1ccc(C)c(OCC(=O)OCC(=O)Nc2c(C)nn(-c3ccccc3)c2C)c1	i	i	1.95	-9.9	i	i	.	.
O=C1/C(=C/c2ccc(Br)cc2)Oc2cc(O)ccc21	-11.8*	i	-1.09	-2.1	6*	i	119.3*	0.133*
CC1(C)Cc2cccc(C(=O)NC3CCN(Cc4ccccc4)CC3)c2O1	-8.84*	i	-1.27	-10.5	i	i	114.0*	i
Cc1ccc(C(C)C)c(OCC(=O)OCC(=O)NC2CC2)c1	i	.	.	.	.	.	.	.
CC(=O)N1c2ccc(S(=O)(=O)N3CCCCC3)cc2CC1C(=O)Nc1cccc(C)c1 (stereo not drawn)	-11.2*	i	-1.69	-7.8	i	i	95.0*	i
CCCCc1ccc(NC(=O)CSc2nnc(C)c(=O)n2N)cc1	i	i	1.41	-7.6	i	i	.	.
O=C(Nc1cccc2cccnc12)c1ccc(Cl)cc1	-8.89*	i	-0.22	-3.4	i	i	103.3*	i
CCc1nc(Nc2ccccc2OC)c2oc3ccccc3c2n1	-9.16*	i	0.27	-5.3	i	i	116.3*	0.145*
O=C(Nc1ccc(Br)cc1F)c1ccc2c(c1)N(Cc1ccccc1)C(=O)CS2=O (stereo not drawn)	-12.8*	i	-1.24	-6.0	i	i	100.3*	i
COCCNc1oc(-c2ccccc2Cl)nc1S(=O)(=O)c1ccc(C)cc1	i	.	.	.	.	.	.	.
Cc1ccc(S(=O)(=O)N(CC(=O)NCCC2=CCCCC2)Cc2ccccc2F)cc1	-9.41*	i	0.62	-9.3	i	i	116.0*	i
Cc1ccc(S(=O)(=O)N(C)C)cc1NC(=O)COC(=O)c1c(-c2ccccc2)noc1C	-9.05*	i	0.16	-14.2	i	i	91.3*	i
CN(Cc1ccno1)Cc1cn(C)nc1-c1ccc(Oc2ccccc2)cc1	-10.5*	i	-0.39	-17.5	i	i	91.3*	i
Cc1ccccc1NC(=O)c1cc2ccccc2o1	i	i	-1.93	-9.6	i	i	.	.
Cc1ccc(C2(C)NC(=O)N(CC(=O)NNC(=O)c3ccccc3)C2=O)cc1 (stereo not drawn)	i	.	.	.	.	.	.	.
C/C(=C\C(=O)c1ccc(Cl)cc1)NCc1ccc2c(c1)OCO2	-9.76*	i	-0.72	-6.2	i	i	84.3*	0.155*
CCCCCCCOC(=O)c1ccc(OC(=O)c2cccnc2)cc1	-9.44*	i	1.99	-7.7	i	i	136.0*	0.14*
CSc1nnnn1-c1c(C)cccc1C	i	i	-0.32	-4.3	i	i	.	.
COc1ccc(Cl)cc1C(=O)NNC(=O)CNC(=O)c1ccc(C)s1	i	.	.	.	.	.	.	.
CCOc1ccc(-c2nc(CSCC(=O)N3CCN(c4cccc(OC)c4)CC3)c(C)o2)cc1	-12.1*	i	1.12	-15.3	i	i	138.3*	0.153*
SMILES	KCNK3 inh	KCNQ1 act	Kir21 inh	hERG rescue	KCNQ1 inh	KCNK9 block	KCNK3 inh conf	KCNK3 uninduced
Oc1c(C=C2N=c3ccccc3=N2)sc(=S)n1-c1ccccc1	i	i	0.78	-8.0	i	i	.	.
Cc1ccc(CSc2nnc(NC(=O)C3=COCCO3)s2)cc1	i	.	.	.	.	.	.	.
O=C(CC(=O)c1ccccc1)CS(=O)(=O)c1ccccc1	i	.	.	.	.	.	.	.
CC(Oc1cccc(Cl)c1)C(=O)Nc1ccccc1N1CCCC1 (stereo not drawn)	-8.75*	i	-1.33	-18.0	i	i	124.0*	i
CCN1/C(=C\C(=S)Nc2ccccc2)Sc2ccccc21	-9.82*	i	0.14	-13.5	i	i	110.3*	i
COc1ccccc1C(=O)NCC(=O)N1CC=C(c2ccccc2)CC1	i	.	.	.	.	.	.	.
Cc1nc(NC(=O)c2ccccc2)sc1-c1csc(Nc2cccc(F)c2)n1	.	i	1.44	-6.8	i	i	.	.
Cc1sc2ncnc(N3CCC(C(=O)Nc4ccc(Br)cc4Br)CC3)c2c1C	-8.75*	i	-2.88	-9.5	i	i	113.0*	i
O=C(COc1ccc(Br)cc1)NCCCN1CCCC1=O	i	.	.	.	.	.	.	.
CCCN(Cc1ccccc1)C(=S)Nc1ccc(F)cc1	i	i	-0.02	-13.8	i	i	.	.
O=C(CN1C(=O)CSc2ccc(S(=O)(=O)N3CCOCC3)cc21)NCc1cccnc1	i	i	-0.65	-8.3	i	i	.	.
CC(Oc1cccc(Cl)c1)C(=O)Nc1cc(S(=O)(=O)N2CCOCC2)ccc1N1CCCC1 (stereo not drawn)	i	i	-0.93	-16.1	i	i	.	.
CC(=O)NNC(=S)NC(=O)C(c1ccccc1)c1ccccc1	i	i	0.91	-16.2	i	i	.	.
CN(C(=O)Nc1ccc(Cl)cc1Cl)[C@H]1c2cc(Br)ccc2OC[C@H]1CO	-8.93*	i	0.02	-9.9	i	i	99.7*	i
Cc1ccc(C)c(OCC(=O)Nc2ccccc2N2CCCC2)c1	-10.3*	i	-3.61	-14.8	i	i	104.0*	i
